Calls of active or inactive are those of the source. No cut-off for these calls is given here.
Assays:
[1] = biological target: T1, Amine oxidase [flavin-containing] A (Homo sapiens, UniProt P21397); assay: Inhibition of human recombinant microsomal MAO- A expressed in baculovirus infected BTI-TN-5B1- 4 cells assessed as reduction in production of H202 at 50 uM using p-tyramine as substrate incubated for 30 mins followed by substrate addition by horse radish peroxidase/Amplex red reagent based fluorescence assay; conditions: 0.5 h
T1 sequence (P21397 whole entry): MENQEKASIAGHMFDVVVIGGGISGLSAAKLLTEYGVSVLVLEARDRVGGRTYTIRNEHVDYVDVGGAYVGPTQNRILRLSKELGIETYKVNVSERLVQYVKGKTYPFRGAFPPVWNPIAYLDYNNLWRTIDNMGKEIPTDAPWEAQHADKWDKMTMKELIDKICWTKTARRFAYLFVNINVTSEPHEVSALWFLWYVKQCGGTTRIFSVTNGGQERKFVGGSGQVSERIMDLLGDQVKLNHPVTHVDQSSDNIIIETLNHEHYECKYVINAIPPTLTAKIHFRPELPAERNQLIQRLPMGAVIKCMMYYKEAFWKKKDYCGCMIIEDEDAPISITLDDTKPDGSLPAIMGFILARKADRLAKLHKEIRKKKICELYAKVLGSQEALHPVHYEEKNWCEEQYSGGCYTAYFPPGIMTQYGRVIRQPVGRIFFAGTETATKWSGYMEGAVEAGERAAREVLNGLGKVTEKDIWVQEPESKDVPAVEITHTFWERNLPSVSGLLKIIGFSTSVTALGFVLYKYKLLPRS
How it was run: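 Recombinant hMAO-A (1.1 µg protein) preincubated 30 min at 37 °C with test compound in 0.05 M sodium phosphate, pH 7.4. Reaction started with (final) 200 µM Amplex Red, 1 U/mL HRP and 1 mM p-tyramine. After 30 min in the dark, H2O2 read by fluorescence (ex 545/em 590 nm) at 37 °C. Background without enzyme subtracted; vehicle control.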

[2] = biological target: T1, Amine oxidase [flavin-containing] A; assay: Inhibition of human recombinant microsomal MAO-A expressed in baculovirus infected BTI-TN-5B1-4 cells assessed as reduction in production of H202 using p-tyramine as substrate incubated for 30 mins followed by substrate addition by horse radish peroxidase/Amplex red reagent based fluorescence assay; format: cell-based
[3] = biological target: T2, Amine oxidase [flavin-containing] B (Homo sapiens, UniProt P27338); assay: Inhibition of human recombinant microsomal MAO-B expressed in baculovirus infected BTI-TN-5B1-4 cells assessed as reduction in production of H202 using p-tyramine as substrate incubated for 30 mins followed by substrate addition by horse radish peroxidase/Amplex red reagent based fluorescence assay; format: cell-based
T2 sequence (P27338 whole entry): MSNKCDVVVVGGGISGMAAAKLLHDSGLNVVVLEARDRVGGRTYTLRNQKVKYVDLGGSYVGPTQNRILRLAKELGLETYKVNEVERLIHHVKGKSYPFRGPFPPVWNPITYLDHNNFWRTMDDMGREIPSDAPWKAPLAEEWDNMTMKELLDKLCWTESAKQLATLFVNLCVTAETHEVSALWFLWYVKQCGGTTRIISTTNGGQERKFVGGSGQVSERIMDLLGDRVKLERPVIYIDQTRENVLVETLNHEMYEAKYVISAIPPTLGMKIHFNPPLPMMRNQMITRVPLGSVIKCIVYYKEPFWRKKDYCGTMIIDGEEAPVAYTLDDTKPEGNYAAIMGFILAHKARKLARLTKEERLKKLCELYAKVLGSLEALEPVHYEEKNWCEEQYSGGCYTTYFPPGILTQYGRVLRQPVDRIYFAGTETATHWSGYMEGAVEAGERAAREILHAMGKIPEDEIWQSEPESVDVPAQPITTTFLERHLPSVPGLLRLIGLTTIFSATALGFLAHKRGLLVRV

[4] = species: Homo sapiens; assay: Selectivity index, ratio of IC50 for human recombinant microsomal MAO- A expressed in baculovirus infected BTI-TN-5B1- 4 cells using p-tyramine as substrate to IC50 for human recombinant microsomal MAO- B expressed in baculovirus infected BTI-TN-5B1- 4 cells using p-tyramine as substrate by horse radish peroxidase/Amplex red reagent based fluorescence assay
How it was run: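 Recombinant hMAO-A (1.1 µg) or hMAO-B (7.5 µg) preincubated with inhibitor over a concentration range for 30 min at 37 °C in 0.05 M sodium phosphate, pH 7.4. Reaction started with 1 mM p-tyramine, 200 µM Amplex Red and 1 U/mL HRP (final concentrations). H₂O₂ was read by fluorescence (ex 545/em 590 nm) after 30 min dark incubation. Background without enzyme was subtracted; vehicle served as control.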

[5] = biological target: Acetylcholinesterase (Electrophorus electricus, UniProt O42275); assay: Inhibition of electric eel AChE assessed as reduction in production of H202 using acetylcholine as substrate incubated for 15 mins followed by substrate addition by horse radish peroxidase/Amplex red reagent based fluorescence assay
[6] = Cytotoxicity against human SH-SY5Y cells assessed as cell viability at 5 uM measured after 24 hrs by MTT assay relative to control; format: cell-based; conditions: read-out: Activity
How it was run: (§1)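 SH-SY5Y cells, about 10,000/well, grown 24 h in DMEM/F-12 with 10% FBS, horse serum and 1% penicillin. Exposed to compound at 1, 5 or 25 μM for 24 h, serum-free, at 37 °C, 5% CO2. MTT added, 4 h at 37 °C, formazan dissolved in DMSO, OD read at 595 nm. Viability expressed relative to control.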

[7] = test system: SH-SY5Y; assay: Inhibition of ROS generation in human SH-SY5Y cells at 5 uM measured after 24 hrs by DCF-DA dye based fluorescence assay relative to control; format: functional
How it was run: (§2)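 SH-SY5Y cells, about 10,000/well, grown 24 h in DMEM/F-12 with 10% FBS, horse serum and 1% penicillin. Washed with PBS, then exposed to compound without FBS for 24 h (1, 5, 25 μM). Rinsed three times in PBS, loaded with H2DCF-DA (50 μM) for 30 min at 37 °C, rinsed again. Fluorescence read at ex 478 / em 518 nm.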

[8] = Cytotoxicity against human SH-SY5Y cells assessed as cell viability at 25 uM measured after 24 hrs by MTT assay relative to control; format: cell-based; conditions: read-out: Activity; how it was run: as §1
[9] = Metal chelating activity of the compound assessed as formation of Fe2+ complex at 50 uM by UV-vis spectrophotometric analysis
How it was run: (§3)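 Absorption spectra recorded by UV–vis spectrophotometry for compound alone (50 μM final) and with CuSO₄, FeSO₄ or FeCl₃ (50 μM final); chelation judged from spectral change.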

[10] = test system: SH-SY5Y; assay: Neuroprotective activity against 6-OHDA induced toxicity in human SH-SY5Y cells assessed as cell viability at 5 uM preincubated for 4 hrs followed by 6-OHDA addition and measured after 24 hrs by MTT assay (reference value: 48.52 %); format: functional; conditions: read-out: Activity
[11] = test system: SH-SY5Y; assay: Neuroprotective activity against 6-OHDA induced toxicity in human SH-SY5Y cells assessed as cell viability at 1 uM preincubated for 4 hrs followed by 6-OHDA addition and measured after 24 hrs by MTT assay (reference value: 48.52 %); format: functional; conditions: read-out: Activity
[12] = biological target: Acetylcholinesterase (Electrophorus electricus) (UniProt O42275); assay: Reversible inhibition of electric eel AChE assessed as recovery of enzyme activity at 100 times IC50 using acetylcholine as substrate relative to control
[13] = Metal chelating activity of the compound assessed as formation of Cu2+ complex at 50 uM by UV-vis spectrophotometric analysis; how it was run: as §3
[14] = biological target: Acetylcholinesterase (Electrophorus electricus) (UniProt O42275); assay: Reversible inhibition of electric eel AChE assessed as recovery of enzyme activity at 0.1 times IC50 using acetylcholine as substrate relative to control
[15] = test system: SH-SY5Y; assay: Inhibition of ROS generation in human SH-SY5Y cells at 25 uM measured after 24 hrs by DCF-DA dye based fluorescence assay relative to control; format: functional; how it was run: as §2
[16] = test system: SH-SY5Y; assay: Neuroprotective activity against 6-OHDA induced toxicity in human SH-SY5Y cells assessed as cell viability at 25 uM preincubated for 4 hrs followed by 6-OHDA addition and measured after 24 hrs by MTT assay (reference value: 48.52 %); format: functional; conditions: read-out: Activity
[17] = Octanol/water partition coefficient, logP of compound; format: physicochemical
[18] = Metal chelating activity of the compound assessed as formation of Fe3+ complex at 50 uM by UV-vis spectrophotometric analysis; how it was run: as §3
[19] = biological target: Acetylcholinesterase (Electrophorus electricus) (UniProt O42275); assay: Reversible inhibition of electric eel AChE assessed as recovery of enzyme activity at 10 times IC50 using acetylcholine as substrate relative to control
[20] = test system: SH-SY5Y; assay: Inhibition of ROS generation in human SH-SY5Y cells at 1 uM measured after 24 hrs by DCF-DA dye based fluorescence assay relative to control; format: functional; how it was run: as §2
[21] = Cytotoxicity against human SH-SY5Y cells assessed as cell viability at 1 uM measured after 24 hrs by MTT assay relative to control; format: cell-based; conditions: read-out: Activity; how it was run: as §1
[22] = biological target: Acetylcholinesterase (Electrophorus electricus) (UniProt O42275); assay: Reversible inhibition of electric eel AChE assessed as recovery of enzyme activity at IC50 using acetylcholine as substrate relative to control
[23] = biological target: Acetylcholinesterase (Electrophorus electricus) (UniProt O42275); conditions: at 1 to 5 µM

Chain of Acetylcholinesterase (Electrophorus electricus) (O42275 24-633 limits assumed): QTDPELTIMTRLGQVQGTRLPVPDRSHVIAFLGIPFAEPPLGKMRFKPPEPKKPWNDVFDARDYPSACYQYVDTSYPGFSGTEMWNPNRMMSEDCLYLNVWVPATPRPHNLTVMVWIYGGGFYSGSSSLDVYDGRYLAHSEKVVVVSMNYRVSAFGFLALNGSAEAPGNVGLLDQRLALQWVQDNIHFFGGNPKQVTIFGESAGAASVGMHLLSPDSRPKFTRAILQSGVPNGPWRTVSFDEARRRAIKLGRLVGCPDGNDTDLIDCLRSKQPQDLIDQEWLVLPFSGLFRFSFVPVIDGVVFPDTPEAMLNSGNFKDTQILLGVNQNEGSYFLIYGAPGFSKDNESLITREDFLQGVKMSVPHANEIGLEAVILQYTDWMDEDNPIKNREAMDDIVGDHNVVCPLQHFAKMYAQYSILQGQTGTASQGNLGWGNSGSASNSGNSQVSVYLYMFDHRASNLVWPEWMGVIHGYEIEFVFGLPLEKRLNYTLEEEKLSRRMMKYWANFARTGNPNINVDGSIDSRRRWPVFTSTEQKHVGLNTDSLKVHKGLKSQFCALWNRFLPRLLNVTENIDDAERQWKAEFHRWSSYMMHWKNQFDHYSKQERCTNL
Chain of Acetylcholinesterase (O42275 whole entry): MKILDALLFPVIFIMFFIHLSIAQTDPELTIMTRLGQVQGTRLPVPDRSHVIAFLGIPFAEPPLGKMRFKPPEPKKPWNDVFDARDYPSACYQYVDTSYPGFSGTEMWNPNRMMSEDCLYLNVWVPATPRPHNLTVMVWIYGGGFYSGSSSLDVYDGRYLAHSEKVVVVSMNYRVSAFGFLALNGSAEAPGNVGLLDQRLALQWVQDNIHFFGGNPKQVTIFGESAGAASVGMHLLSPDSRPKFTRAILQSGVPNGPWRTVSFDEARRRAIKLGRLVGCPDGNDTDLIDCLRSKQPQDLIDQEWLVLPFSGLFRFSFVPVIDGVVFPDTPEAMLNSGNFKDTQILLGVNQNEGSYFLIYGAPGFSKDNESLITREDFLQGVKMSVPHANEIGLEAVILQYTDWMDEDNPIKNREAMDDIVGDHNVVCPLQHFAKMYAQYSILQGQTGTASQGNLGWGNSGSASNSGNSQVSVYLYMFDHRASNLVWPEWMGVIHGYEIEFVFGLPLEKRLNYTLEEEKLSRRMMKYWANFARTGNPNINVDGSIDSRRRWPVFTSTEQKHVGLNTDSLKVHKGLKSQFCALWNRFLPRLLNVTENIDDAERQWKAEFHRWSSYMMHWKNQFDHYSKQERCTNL

| Compound | inhibition at 50 µM [1] [%] | IC50 ([2]; bti-tn-5b1-4) | IC50 [3] [µM] | Ratio IC50 [4] | IC50 [5] [µM] | IC50 ([2]; read-out: IC50) [µM] | further results |
| --- | --- | --- | --- | --- | --- | --- | --- |
| C#CCOc1ccccc1-c1cc(-c2ccccc2OCC#C)nc(N)n1 | < 50 | Not Active | 11.1 | > 5 | 5.19 | – | – |
| C#CCOc1ccccc1-c1cc(-c2ccccc2OCC#C)nc(-c2ccccc2)n1 | < 50 | Not Active | 13.8 | > 4 | 8.12 | – | – |
| C#CCOc1ccc(-c2cc(-c3ccc(OCC#C)cc3)nc(N)n2)cc1 | – | – | 3.3 | 9.7 | 1.35 | 32.1 | viability at 24 h, 5 µM [6]: 73%; inhibition at 5 µM [7]: 30%; viability at 24 h, 25 µM [8]: 72.6%; Activity [9]: inactive; viability at 5 µM [10]: 62.4%; viability at 1 µM [11]: 66.6%; inhibition [12]: 3.4%; Activity [13]: inactive; inhibition [14]: 66.5%; inhibition at 25 µM [15]: 25.9%; viability at 25 µM [16]: 53.6%; logP [17]: 4.52; Activity [18]: inactive; inhibition [19]: 10.2%; inhibition at 1 µM [20]: 89.8%; viability at 24 h, 1 µM [21]: 79%; inhibition [22]: 42.4% |
| C#CCOc1ccc(-c2cc(-c3ccc(OCC#C)c(OC)c3)nc(-c3ccccc3)n2)cc1 | – | – | 15.7 | 1.6 | 6.99 | 24.9 | – |
| C#CCOc1ccc(-c2cc(-c3ccc(OCC#C)c(OC)c3)nc(C)n2)cc1 | – | – | 21.1 | 1.2 | 5.92 | 25 | – |
| C#CCOc1ccc(-c2cc(-c3ccc(OCC#C)c(OC)c3)nc(N)n2)cc1 | < 50 | Not Active | 20 | > 3 | 4.58 | – | – |
| C#CCOc1ccc(-c2cc(-c3ccc(OCC#C)c(OCC)c3)nc(C)n2)cc1 | < 50 | Not Active | 11 | > 5 | 6.38 | – | – |
| C#CCOc1ccc(-c2cc(-c3ccc(OCC#C)cc3)nc(C)n2)cc1 | – | – | 7.83 | 4.4 | 1.76 | 34.1 | – |
| C#CCOc1ccc(-c2cc(-c3cccc(OCC#C)c3)nc(N)n2)cc1 | – | – | 1.49 | 16.1 | 1.74 | 24.1 | viability at 24 h, 5 µM [6]: 79.6%; inhibition at 5 µM [7]: 47.2%; viability at 24 h, 25 µM [8]: 69.2%; Activity [9]: inactive; viability at 5 µM [10]: 59.5%; viability at 1 µM [11]: 60.5%; inhibition [12]: 7.35%; Activity [13]: inactive; inhibition [14]: 82.8%; inhibition at 25 µM [15]: 41%; viability at 25 µM [16]: 52.3%; inhibition [23]: Active; logP [17]: 4.51; Activity [18]: inactive; inhibition [19]: 12.3%; inhibition at 1 µM [20]: 68.3%; viability at 24 h, 1 µM [21]: 87.3%; inhibition [22]: 41.8% |
| C#CCOc1ccc(-c2cc(-c3ccc(OCC#C)c(OCC)c3)nc(-c3ccccc3)n2)cc1 | < 50 | Not Active | 29 | > 2 | 6.94 | – | – |
| C#CCOc1ccc(-c2cc(-c3ccccc3OCC#C)nc(C)n2)cc1 | – | – | 18.1 | 1.3 | 2.56 | 23.2 | – |
| C#CCOc1ccc(-c2cc(-c3ccccc3OCC#C)nc(N)n2)cc1 | – | – | 22.1 | 1.3 | 1.81 | 28.6 | – |
| C#CCOc1ccc(-c2cc(-c3cccc(OCC#C)c3)nc(-c3ccccc3)n2)cc1 | – | – | 17.7 | 1.5 | 4.39 | 25.8 | – |
| C#CCOc1cccc(-c2cc(-c3cccc(OCC#C)c3)nc(-c3ccccc3)n2)c1 | < 50 | Not Active | 23.4 | > 3 | 6.73 | – | – |
| C#CCOc1ccc(-c2cc(-c3cccc(OCC#C)c3)nc(C)n2)cc1 | – | – | 8.09 | 2.6 | 5.88 | 21.1 | – |
| C#CCOc1ccc(-c2cc(-c3ccc(OCC#C)c(OCC)c3)nc(N)n2)cc1 | < 50 | Not Active | 14 | > 4 | 7.05 | – | – |
| C#CCOc1ccc(-c2cc(-c3ccccc3OCC#C)nc(-c3ccccc3)n2)cc1 | – | – | 14.4 | 1.5 | 7.25 | 22 | – |
| C#CCOc1cccc(-c2cc(-c3cccc(OCC#C)c3)nc(N)n2)c1 | < 50 | Not Active | 22.1 | > 3 | 6.99 | – | – |
| C#CCOc1ccc(-c2cc(-c3ccc(OCC#C)cc3)nc(-c3ccccc3)n2)cc1 | – | – | 12.3 | 2.1 | 7.53 | 25.6 | – |
